According to publication PMC11066580 (Inorganic chemistry, 2024):

Columns and labels:
CTSB = CTSB (Mus musculus, UniProt P10605); assay: Cathepsin activity in lysates of treated 4T1 cells, substrate Z-Arg-Arg-AMC; assay type: cell-based, murine; conditions: 1 μM, 4 h, then 1 h, relative to vehicle control
Method in brief: (§1)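 4T1 cells were given vehicle, 1 μM test compound, or 1 μM E64d (permeable positive control) for 4 h. Medium was then replaced, and cells received green light (520–525 nm) for 10 min or were kept dark, then incubated 1 h. Substrate 100 μM final; AMC fluorescence (ex 360/em 430 nm) read every 30 s for 5 min at 37 °C; % activity vs vehicle.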

cysteine cathepsins = assay: Cathepsin activity in lysates of treated 4T1 cells, substrate Z-Phe-Arg-AMC; assay type: cell-based, murine; conditions: 1 μM, 4 h, then 1 h, relative to vehicle control
Method in brief: as §1

[1] = Preliminary phototoxicity screen with green light; assay type: cell-based; conditions: green light (520–525 nm); data not shown

Sequence of CTSB (P10605 80-339): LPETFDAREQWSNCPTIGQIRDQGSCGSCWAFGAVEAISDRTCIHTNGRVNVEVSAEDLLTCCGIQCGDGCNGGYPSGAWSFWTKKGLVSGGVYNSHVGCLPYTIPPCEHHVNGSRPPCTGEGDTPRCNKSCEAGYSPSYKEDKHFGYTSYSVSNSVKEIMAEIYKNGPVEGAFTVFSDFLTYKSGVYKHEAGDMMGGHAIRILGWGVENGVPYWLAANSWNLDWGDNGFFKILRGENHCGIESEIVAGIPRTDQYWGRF

| Molecule | Percent activity of cysteine cathepsins, substrate Z-Arg-Arg-AMC, Dark (CTSB; dark) [%] | Percent activity of cysteine cathepsins, substrate Z-Arg-Arg-AMC, Light (CTSB; green light 10 min) [%] | Percent activity of cysteine cathepsins, substrate Z-Phe-Arg-AMC, Dark (cysteine cathepsins; dark) [%] | Percent activity of cysteine cathepsins, substrate Z-Phe-Arg-AMC, Light (cysteine cathepsins; green light 10 min) [%] | phototoxicity in preliminary screen [1] |
| --- | --- | --- | --- | --- | --- |
| CCOC(=O)[C@H]1O[C@@H]1C(=O)N[C@@H](CC(C)C)C(=O)NCCC(C)C [Compound E64d] | <5 | <5 | 18 ± 4 | 21 ± 4 | – |
| [Ru(dppn)(dqpy)-(py)](PF6)2 | – | – | – | – | showed phototoxicity |
